Assay results as given in ChEMBL document CHEMBL1133116, “Synthesis and evaluation of 17-aliphatic heterocycle-substituted steroidal inhibitors of 17alpha-hydroxylase/C17-20-lyase (P450 17)” (J Med Chem, 2000).

How the values were obtained:
[1] = target: T1, Steroid 17-alpha-hydroxylase/17,20 lyase (Homo sapiens, UniProt P05093); test: Inhibition of Cytochrome P450 17 from human testicular microsomes at 2.5 uM; n.i. means no inhibition
T1 sequence (P05093 whole entry): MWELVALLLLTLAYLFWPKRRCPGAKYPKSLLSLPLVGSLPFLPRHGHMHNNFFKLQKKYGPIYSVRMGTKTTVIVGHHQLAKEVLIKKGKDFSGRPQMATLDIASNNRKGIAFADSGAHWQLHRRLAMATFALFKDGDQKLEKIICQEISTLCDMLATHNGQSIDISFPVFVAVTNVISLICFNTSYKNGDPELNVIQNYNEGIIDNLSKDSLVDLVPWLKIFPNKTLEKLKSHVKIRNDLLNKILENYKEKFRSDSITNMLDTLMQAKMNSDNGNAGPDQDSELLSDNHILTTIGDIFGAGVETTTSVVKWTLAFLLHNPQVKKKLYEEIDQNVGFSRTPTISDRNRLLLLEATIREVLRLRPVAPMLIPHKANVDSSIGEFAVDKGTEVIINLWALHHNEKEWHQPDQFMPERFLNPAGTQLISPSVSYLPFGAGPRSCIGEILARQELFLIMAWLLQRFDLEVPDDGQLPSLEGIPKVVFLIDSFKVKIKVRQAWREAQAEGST
Procedure, shortened: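 Human testicular microsomes as P450 17 source, with progesterone in large excess (25 µM) as substrate. Inhibitor was tested at 2.5 µM. The 16α- and 17α-hydroxyprogesterone products were quantified by reverse-phase HPLC with UV detection. No lyase products form with the human enzyme. Values are means of at least two experiments.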

[2] = target: T2, Steroid 17-alpha-hydroxylase/17,20 lyase (Rattus norvegicus, UniProt P11715); test: Inhibition of Cytochrome P450 17 from rat testicular microsomes at 125 uM; n.i. means no inhibition
T2 sequence (P11715 whole entry): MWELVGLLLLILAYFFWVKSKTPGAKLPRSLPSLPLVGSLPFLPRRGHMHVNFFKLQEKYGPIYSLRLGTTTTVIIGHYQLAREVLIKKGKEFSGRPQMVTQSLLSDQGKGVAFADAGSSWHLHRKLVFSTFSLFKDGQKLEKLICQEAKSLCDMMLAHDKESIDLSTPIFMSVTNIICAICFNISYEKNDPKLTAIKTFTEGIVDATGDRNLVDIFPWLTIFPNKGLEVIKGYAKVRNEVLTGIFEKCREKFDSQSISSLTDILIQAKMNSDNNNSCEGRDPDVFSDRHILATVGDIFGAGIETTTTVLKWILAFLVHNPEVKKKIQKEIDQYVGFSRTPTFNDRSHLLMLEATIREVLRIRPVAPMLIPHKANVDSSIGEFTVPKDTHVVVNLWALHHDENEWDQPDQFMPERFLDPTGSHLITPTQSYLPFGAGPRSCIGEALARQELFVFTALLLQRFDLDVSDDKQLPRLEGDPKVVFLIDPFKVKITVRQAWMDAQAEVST
Procedure, shortened: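 Rat testicular microsomes as P450 17 source, with progesterone substrate at 25 µM. […] Products were quantified by reverse-phase HPLC with UV detection. Values are means of at least two experiments.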

## COC1CC[C@@]2(C)C(=CC[C@H]3[C@@H]4CC[C@@H](C5CO5)[C@@]4(C)CC[C@@H]32)C1 (some centres not stated)
[1]
  IC50: Not Active
[2]
  IC50: Not Active
